In ChEMBL document CHEMBL1687917, “Increased bioavailability of tricin-amino acid derivatives via a prodrug approach” (J Med Chem, 2011):

Key:
[1] = Cmax in Crl:CD (SD) rat at 300 mg/kg, po after 0.5 to 8 hrs by RP-HPLC; assay type: ADME, organism-based; set-up: dose 300 mg/kg, route oral; conditions: in vivo
In short: (§1)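 Male Crl:CD (SD) rats were given a single oral bolus of the prodrug by gavage at 100, 300 or 1000 mg kg^-1. Blood was drawn from the tail at 0, 0.5, 2, 4 and 8 h, and plasma was separated by centrifugation (6000 rpm, 10 min, 4 °C) and held at -25 °C for no more than 19 days. Released tricin was quantified. Two Cmax values were reported, with AUC over 0-8 h; means ± SEMs, n = 3.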

[2] = Cmax in Crl:CD (SD) rat at 1000 mg/kg, po after 0.5 to 8 hrs by RP-HPLC; assay type: ADME, organism-based; set-up: dose 1000 mg/kg, route oral; conditions: in vivo; in short: as §1
[3] = Stability of the compound in MDCK cell lysate assessed as half life; assay type: ADME, cell-based, Canis lupus familiaris; conditions: dog
In short: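 Whole-cell lysate was prepared from 1.33 × 10⁶ MDCK cells with lysis buffer, and prodrugs were incubated with it. Half-life was taken as the time to 50% release of parent drug through carbamate hydrolysis by endogenous enzymes; means ± SEMs, n = 3.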

[4] = Cmax in Crl:CD (SD) rat at 100 mg/kg, po after 0.5 to 8 hrs by RP-HPLC; assay type: ADME, organism-based; set-up: dose 100 mg/kg, route oral; conditions: in vivo; in short: as §1
[5] = AUC (0 to 8 hrs) in Crl:CD (SD) rat at 100 mg/kg, po after 0.5 to 8 hrs; assay type: ADME, organism-based; set-up: time < 8 hr, dose 100 mg/kg, route oral; conditions: plasma; in short: as §1
[6] = test system: Mus musculus; test: Toxicity in Crlj:CD1 (ICR) mouse assessed as abnormal appearance at 300 mg/kg/day, po for 14 days; assay type: organism-based; set-up: route oral; conditions: in vivo, 336 h
[7] = test system: Mus musculus; test: Toxicity in Crlj:CD1 (ICR) mouse assessed as abnormal body weight at 300 mg/kg/day, po for 14 days; assay type: organism-based; set-up: route oral; conditions: in vivo, 336 h
[8] = test system: Mus musculus; test: Toxicity in Crlj:CD1 (ICR) mouse assessed as abnormal food consumption at 300 mg/kg/day, po for 14 days; assay type: organism-based; set-up: route oral; conditions: in vivo, 336 h
[9] = test system: Mus musculus; test: Toxicity in Crlj:CD1 (ICR) mouse assessed as abnormal hematology at 300 mg/kg/day, po for 14 days; assay type: organism-based; set-up: route oral; conditions: in vivo, 336 h
[10] = test system: Mus musculus; test: Toxicity in Crlj:CD1 (ICR) mouse assessed as abnormal blood chemistry at 300 mg/kg/day, po for 14 days; assay type: organism-based; set-up: route oral; conditions: in vivo, 336 h
[11] = test system: Mus musculus; test: Toxicity in Crlj:CD1 (ICR) mouse assessed as abnormal autopsy test at 300 mg/kg/day, po for 14 days; assay type: organism-based; set-up: route oral; conditions: in vivo, 336 h
[12] = AUC (0 to 8 hrs) in Crl:CD (SD) rat at 300 mg/kg, po after 0.5 to 8 hrs; assay type: ADME, organism-based; set-up: time < 8 hr, dose 300 mg/kg, route oral; conditions: plasma; in short: as §1
[13] = AUC (0 to 8 hrs) in Crl:CD (SD) rat at 1000 mg/kg, po after 0.5 to 8 hrs; assay type: ADME, organism-based; set-up: time < 8 hr, dose 1000 mg/kg, route oral; conditions: plasma; in short: as §1
[14] = test system: Plasma; test: Plasma concentration in Crl:CD (SD) rat at 100 mg/kg, po after 0.5 to 4 hrs; assay type: ADME, organism-based; set-up: dose 100 mg/kg, route oral; conditions: in vivo
In short: (§2)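 Tricin was suspended in 1% aqueous methylcellulose (10 mL kg^-1), sonicated and given as a single gavage dose of 100, 300 or 1000 mg kg^-1 to male and female Crl:CD (SD) rats. Tail blood was taken at 0, 0.5, 2 and 4 h, and plasma tricin was quantified by RP-HPLC; means ± SEMs, n = 3.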

[15] = test system: Plasma; test: Plasma concentration in Crl:CD (SD) rat at 300 mg/kg, po after 0.5 to 4 hrs; assay type: ADME, organism-based; set-up: dose 300 mg/kg, route oral; conditions: in vivo; in short: as §2
[16] = test system: Plasma; test: Plasma concentration in Crl:CD (SD) rat at 1000 mg/kg, po after 0.5 to 4 hrs; assay type: ADME, organism-based; set-up: dose 1000 mg/kg, route oral; conditions: in vivo; in short: as §2

Compound	Cmax [1] [ng/mL]	Cmax [2] [ng/mL]	half-life [3] [h]	Cmax [4] [ng/mL]	AUC(0-t) at 8 h [5] [ng·h/mL]	Activity [6]	Activity [7]	Activity [8]	Activity [9]	Activity [10]	Activity [11]	AUC(0-t) at 8 h [12] [ng·h/mL]	AUC(0-t) at 8 h [13] [ng·h/mL]	Cp [14] [ng/mL]	Cp [15] [ng/mL]	Cp [16] [ng/mL]
COc1cc(-c2cc(=O)c3c(O)cc(O)cc3o2)cc(OC)c1OC(=O)N[C@@H](C)C(=O)N[C@@H](CCC(=O)O)C(=O)O	2870	2880	2.75	692	10300	Non-toxic	Non-toxic	Non-toxic	Non-toxic	Non-toxic	Non-toxic	15100	21500			
COc1cc(-c2cc(=O)c3c(O)cc(O)cc3o2)cc(OC)c1O [TRICIN]														< 60	< 60	< 60
